# In the library only some 5.8% were active in any assay of this set; here they are far more common.
# Pf Dd2 inh = P. falciparum Dd2 growth inhibition | SYBR Green, 72 h; hits give low values | activity change, % at 10 µM | 94,000 compounds, 2.3% hits | AID 1159554; in the data active = activity change below about -80%; inconclusive = no clear call, values can overlap the other calls
# T cruzi growth-1 = inhibitors of T. cruzi proliferation | T. cruzi beta-gal in NIH3T3, GalScreen luminescence, 90 h | inhibition, % at 8.34 µM | 77,000 compounds, 5.9% hits;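 active = mean inhibition above about 93%, with at least 55% of replicates each passing it, limit read from the data, passing the limit was not always enough; inconclusive = only one of those two conditions holds; inactive = neither condition holds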
# GASC1 inh = inhibitors of human demethylase GASC-1 KDM4C; GST-KDM4C 2-372, H3K9me3 peptide, LANCE TR-FRET; 96,000 compounds, 0.15% hits; inhibition, % at 12.5 µM; Q9H3R0;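 active = mean replicate inhibition above about 25%, with at least 55% of replicates also reaching it, limit read from the data, passing the limit was not always enough; inconclusive = only one of those two conditions met; inactive = neither condition met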
# Target sequence (Q9H3R0 2-372 limits assumed): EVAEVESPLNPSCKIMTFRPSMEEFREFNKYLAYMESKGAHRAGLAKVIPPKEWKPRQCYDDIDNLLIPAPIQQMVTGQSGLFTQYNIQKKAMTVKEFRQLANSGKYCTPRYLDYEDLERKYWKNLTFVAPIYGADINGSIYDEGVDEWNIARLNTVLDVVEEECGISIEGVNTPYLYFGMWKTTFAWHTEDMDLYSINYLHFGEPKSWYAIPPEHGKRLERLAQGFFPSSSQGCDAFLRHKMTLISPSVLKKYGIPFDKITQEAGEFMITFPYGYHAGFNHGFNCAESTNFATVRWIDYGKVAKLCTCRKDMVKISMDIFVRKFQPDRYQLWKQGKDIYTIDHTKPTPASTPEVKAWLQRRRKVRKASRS
#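 reagent = H3K9me3 peptide substrate, Fe(II), 2-oxoglutarate | system = GST-tagged GASC-1 (JMJD2C) catalytic fragment, aa 2-372 | amount = enzyme final amount 10 nM | read-out = Fall in 671/618 emission ratio as inhibition | medium = HEPES buffer, pH 7.5, plus ascorbate | schedule = 30 min reaction, 60 min detection, RT | measured by = LANCE TR-FRET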
# IDH1 mut inh = IDH1 R132H (human) inhibition | 70,000 compounds, 0.18% hits | inhibition, % at 10 µM | IDH1 R132H reductase, diaphorase/resazurin fluorescence, 60 min; in the data active = inhibition above about 34%; inconclusive = no clear call, values can overlap the other calls; inactive = below about 11%;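 also: 0% = DMSO and 100% = no enzyme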
# T cruzi growth-2 = Trypanosoma cruzi proliferation inhibition; shares compounds with T cruzi growth-1; T. cruzi beta-gal in NIH3T3, GalScreen luminescence, 90 h; inhibition, % at 8.35 µM; 5,600 compounds, 72% hits; AID 651739;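 active = mean replicate inhibition above about 95% and at least 55% of replicates individually reaching it, limit read from the data; inconclusive = only one of the two criteria is met; inactive = neither criterion is met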
# T cruzi growth-3 = Trypanosoma cruzi proliferation inhibition; shares compounds with T cruzi growth-1; 5,600 compounds, 21% hits; AID 651740; T. cruzi beta-gal in NIH3T3, GalScreen luminescence, 90 h; inhibition, % at 2.09 µM;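 active = mean inhibition above about 95%, with at least 55% of replicates also reaching it, limit read from the data; inconclusive = meets just one of the two conditions; inactive = meets neither condition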;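 also: plate controls were neutral control median for no effect and positive control median for full effect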
# NIH3T3 tox = cytotoxicity in mouse NIH/3T3 fibroblasts; shares compounds with T cruzi growth-1; NIH/3T3 viability, CellTiter-Glo ATP luminescence, 90 h; cytotoxicity (signal decrease), % at 8.35 µM; 5,600 compounds, 14% hits; AID 651742;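 active = mean signal decrease across replicates above about 35% based on untreated-well scatter, with enough replicates individually passing, limit read from the data; inconclusive = no rule stated though some were filed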;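 also: 0% = median of neutral control wells and 100% = median of positive control wells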
# NIH3T3 tox 2 = cytotoxicity in mouse NIH/3T3 fibroblasts | shares compounds with T cruzi growth-1 | NIH/3T3 viability, CellTiter-Glo ATP luminescence, 90 h | inhibition, % at 24.9 µM | 5,600 compounds, 56% hits;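 active = mean loss of cell viability signal at or above a set limit, and enough replicates individually reaching it; inconclusive = meets only the mean limit or only the replicate share; inactive = meets neither condition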;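 also: 0% = median of neutral control wells and 100% = median of positive control wells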
# Starred values were filed as active, the others as inactive; u = inconclusive; x = no result shown; ! = a repeat was not active.
SMILES,Pf Dd2 inh,T cruzi growth-1,GASC1 inh,IDH1 mut inh,T cruzi growth-2,T cruzi growth-3,NIH3T3 tox,NIH3T3 tox 2
O=C(C[C@@H]1C[C@H]2c3cc(NC(=O)Nc4ccccc4)ccc3O[C@H]2[C@H](CO)O1)NCc1cccnc1,17,-3,-1,1,x,x,x,x
COc1ccccc1OCC(=O)Nc1ccccc1C(=O)Nc1cccc(C(=O)O)c1,x,x,x,-1,x,x,x,x
C[C@H](CO)N1C[C@H](C)[C@@H](CN(C)C(=O)C2CCCCC2)Oc2cc(C#CC3CC3)ccc2S1(=O)=O,-9,u,-2,x,105*,71,18,43*
CN1CCN(C(=O)c2cc3c(c(-c4cccc(-c5cccc(C(=O)N(C)C)c5)c4)n2)[C@H](CCO)N([S@@](=O)C(C)(C)C)C3)CC1,10,6,0,0,x,x,x,x
COc1ccc(S(=O)(=O)N(C)C[C@H]2OCCCC[C@H](C)Oc3ccc(NS(=O)(=O)c4ccc(C)cc4)cc3C(=O)N([C@@H](C)CO)C[C@@H]2C)cc1,-68,u,1,-7,101*,78,7,-2
Cc1ccccc1-c1ccc2c(c1)O[C@H](CN(C)C(=O)Nc1ccccc1)[C@H](C)CN([C@H](C)CO)S2(=O)=O,-9,73,-4,-3,x,x,x,x
C[C@@H]1CN([C@@H](C)CO)C(=O)c2cc(NS(=O)(=O)c3cccs3)ccc2O[C@H]1CN(C)Cc1ccc(C(=O)Nc2ccccc2N)cc1,-57,108*,0,0,97*,63,4,5
C[C@H]1CN([C@@H](C)CO)C(=O)CCCn2nncc2CO[C@H]1CN(C)C(=O)OCc1ccccc1,-51,-34,x,x,x,x,x,x
C/C=C/c1ccc([C@@H]2[C@H](CO)N(Cc3ccccn3)[C@H]2CNC(=O)CC)cc1,10,4,0,x,x,x,x,x
CCS(=O)(=O)Nc1ccc2c(c1)C(=O)N(C)C[C@H](OC)[C@H](C)CN(Cc1ccccn1)[C@H](C)CO2,32,99*,1,0,-3,-18,-3,19
Cc1ccc(S(=O)(=O)Nc2ccc3c(c2)C(=O)N([C@H](C)CO)C[C@@H](C)[C@H](CN(C)S(=O)(=O)c2c(C)noc2C)OCCCC[C@@H](C)O3)cc1,-47,u,0,-6,112*,40,11,-16
C[C@@H]1CCCCO[C@@H](CN(C)C(=O)C2CCCCC2)[C@@H](C)CN([C@@H](C)CO)C(=O)c2cc(NC(=O)Nc3ccccc3)ccc2O1,-71,46,0,1,x,x,x,x
CNC[C@@H]1OCc2cn(nn2)CCCC(=O)N([C@@H](C)CO)C[C@@H]1C,-12,4,-2,1,x,x,x,x
O=C(NC1CCCC1)N1CCCCN2[C@@H](CO)[C@H](c3ccc(-c4ccccc4)cc3)[C@@H]2C1,1,113*,-1,x,95*,43,3,95*
COc1cccc(-c2ccc3c(c2)[C@@H]2[C@@H](CCN2C(=O)C2CCOCC2)[C@H](CO)N3)c1,-46,111*,0,x,90,52,-15,-6
C[C@H]1CN([C@@H](C)CO)C(=O)c2cc(NS(=O)(=O)c3ccc(Cl)cc3)ccc2O[C@@H]1CN(C)Cc1ccc(Oc2ccccc2)cc1,6,u,0,0,108*,37,29,105*
C[C@@H]1CCCCO[C@H](CN(C)C(=O)NC2CCCCC2)[C@@H](C)CN([C@H](C)CO)C(=O)c2cc(NS(=O)(=O)c3ccc(Cl)cc3)ccc2O1,2,31,0,5,x,x,x,x
CC(C)(O)C#Cc1ccc([C@H]2[C@@H](CO)N3CCCCN(S(C)(=O)=O)C[C@@H]23)cc1,3,31,0,x,x,x,x,x
C[C@H](CO)N1C[C@H](C)[C@H](CN(C)Cc2ccccc2)Oc2c(NC(=O)c3cnccn3)cccc2C1=O,-4,63,-2,x,x,x,x,x
CCC(=O)N1CC[C@H]2[C@H](CO)Nc3ccc(-c4ccc(C(=O)N(C)C)cc4)cc3[C@H]21,11,107*,-1,x,104*,49,-22,-9

# Bioassay records: PubChem, Broad Institute
